# According to ChEMBL document CHEMBL2331406, “In vitro activity of scorpiand-like azamacrocycle derivatives in promastigotes and intracellular amastigotes of Leishmania infantum and Leishmania braziliensis” (Eur J Med Chem, 2013):
# The source made the active and inactive calls. No cut-off for these calls is given here.
# System: Leishmania braziliensis
# Experiment: Antileishmanial activity against promastigote form of Leishmania braziliensis MHOM/BR/1975/M2904 assessed as structural alterations at IC25 concentration after 96 hrs by MET microscopic analysis
# Assay type: functional
# Conditions: MHOM/BR/75/M2904
# Procedure, shortened: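 Promastigotes at 5 × 10^5 cells/mL in MTL medium with compound at IC25 for 96 h. Ultrastructure examined by transmission electron microscopy against untreated control parasites.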
smiles,measurement,value
Cl.c1cc2nc(c1)CNCCN(CCNCc1cccc3ccccc13)CCNC2,Activity,inactive
